Molecules are shown by their SMILES.

The values that follow come from ChEMBL document CHEMBL1833835, “Synthesis and evaluation of the anti parasitic activity of aromatic nitro compounds” (Eur J Med Chem, 2011).

The subject of test [1] is Leishmania amazonensis. In words: Antiparasitic activity against promastigote form of Leishmania amazonensis IFLA/BR/67/PH8 after 48 hrs by MTT assay. The class given is functional, organism-based. To be noted: IFLA/BR/67/PH8, 48 h. In outline:
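Promastigotes kept at 23 °C in Schneider's medium with 20% heat-inactivated FCS, pH 7.2; plated at 1 × 10⁷/well. Screening at 100 µM in triplicate, then six-point dilutions in duplicate for compounds exceeding 50% inhibition. After 48 h, MTT added for 4 h, stopped with isopropanol/SDS, OD 570 nm read; IC50 from curve; three independent experiments.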

For test [2], the system named is Trypanosoma cruzi. Description: Trypanocidal activity against intracellular amastigote form of Trypanosoma cruzi Tulahuen expressing beta-galactosidase infected in mouse L929 cells after 7 days by microplate reader analysis. It is filed as functional, organism-based. To be noted: L929, 168 h.
Test [3] has as its system PBMC. Description: Inhibition of cell proliferation of phytohemagglutinin-induced human PBMC. It is filed as cell-based.
Test [4] is described as follows: Selectivity index, ratio of IC50 for human PBMC to IC50 for Leishmania amazonensis IFLA/BR/67/PH8. In outline:
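Ratio of PBMC proliferation IC50 (PHA-stimulated, MTT, 48 h) to promastigote IC50 (MTT, 48 h).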

In test [5] the test system is Trypanosoma cruzi. In words: Trypanocidal activity against intracellular trypomastigote form of Trypanosoma cruzi Tulahuen expressing beta-galactosidase infected in mouse L929 cells after 7 days by microplate reader analysis. It is filed as functional, organism-based. Conditions: L929, 168 h.

What is called IC50 is the concentration at which inhibition is half-maximal. The low end stands for greater potency, the high end for weaker potency. In the case of `O=C(NCCO)c1ccc(CBr)c([N+](=O)[O-])c1`, the values for the IC50 in test [1], in test [2] and in test [3] were 23.1 µM, more than 1000 µM and 53.9 µM, respectively. For the same compound, the “Ratio IC50” value in test [4] is given as 2.3.

Turning to `COC(=O)c1ccc(CBr)c([N+](=O)[O-])c1`, the IC50 in test [1] is 39.3 µM; in test [2], more than 1000 µM; in test [3], 44.1 µM; in test [5], more than 500 µM. In test [4], the “Ratio IC50” value is on record as 1.1.

For the compound `O=C(NCCO)c1ccc(CCl)cc1`, the IC50 is more than 100 µM in test [1], more than 1000 µM in test [2] and 330 µM in test [3]. Also, the “Ratio IC50” value in test [4] is less than 3.3.

In test [2], `O=C(Cn1ccnc1[N+](=O)[O-])NCc1ccccc1` [BENZNIDAZOLE] displayed an IC50 of 3.8 µM.

As for `O=C(O)c1ccc(CBr)cc1`, the IC50 is more than 100 µM in test [1], more than 1000 µM in test [2], 88.8 µM in test [3] and more than 500 µM in test [5]. Further, the “Ratio IC50” value in test [4] is less than 0.9.

As to `O=C(O)c1ccc(CO)c([N+](=O)[O-])c1`, the IC50 in test [1] was more than 100 µM; in test [2] it was more than 1000 µM.

For `O=C(NCCO)c1ccc(CCl)c([N+](=O)[O-])c1`, the IC50 in test [1] is 59.5 µM; in test [2], more than 1000 µM; in test [3], 960 µM. For the same compound, the “Ratio IC50” value in test [4] was 16.1.

Turning to `O=C(O)c1ccc(CBr)c([N+](=O)[O-])c1`, the IC50 in test [1] is more than 100 µM; in test [2], more than 1000 µM; in test [3] it was 344 µM; in test [5] it was more than 500 µM. In test [4], the “Ratio IC50” value was less than 3.4.

Consider `O=C(NCCCl)c1ccc(CCl)c([N+](=O)[O-])c1`, for which the IC50 in test [1] is 50.6 µM; in test [2], more than 1000 µM; in test [3], 1100 µM. For the same compound, in test [4], the “Ratio IC50” value came out at 21.7.
